What is called ED50 is the dose that gives a 50% effect, or the effect in half of the subjects. What is called IC50 is the concentration that gives 50% inhibition.

This is an account of results in ChEMBL document CHEMBL1124042, “Synthesis and potential antipsychotic activity of 1H-imidazo[1,2-c]pyrazolo[3,4-e]pyrimidines” (J Med Chem, 1988).

Assay [1] has as its system Monkey. The assay is described as follows: Inhibition of Sidman avoidance in squirrel monkeys after the compound administered through perorally. In kind it is functional. The note with it: in Saimiri, po. A digest of the protocol:
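Oral dosing in squirrel monkeys trained on continuous (Sidman) avoidance responding. ED50 reported ± SEM.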

The subject of assay [2] is Mus musculus. Put plainly: Inhibition of locomotor activity in mouse after intraperitoneal administration. Format: functional. As to conditions: Mus musculus, ip; read-out: ED50.
Assay [3] deals with T1, Adenosine receptor A1 (Rattus norvegicus, UniProt P25099).
T1 sequence (P25099 whole entry): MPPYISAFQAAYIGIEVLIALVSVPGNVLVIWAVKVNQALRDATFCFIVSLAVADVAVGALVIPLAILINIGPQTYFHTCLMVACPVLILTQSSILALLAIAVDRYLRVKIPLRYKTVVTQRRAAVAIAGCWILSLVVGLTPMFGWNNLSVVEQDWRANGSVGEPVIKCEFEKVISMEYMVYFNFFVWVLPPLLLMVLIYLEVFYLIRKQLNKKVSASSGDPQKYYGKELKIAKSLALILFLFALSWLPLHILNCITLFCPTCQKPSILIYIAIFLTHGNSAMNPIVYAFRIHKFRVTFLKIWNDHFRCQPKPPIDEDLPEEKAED
The assay is described as follows: Displacement of [3H]CHA (N6-Cyclohexyl adenosine) from adenosine A1 receptor in rat brain. Format: tissue-based. A digest of the protocol: (§1)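 Rat brain radioligand displacement binding. IC50 values (μM) were derived by nonlinear regression from four or five concentrations of compound.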
A general note: In a radioligand displacement assay an active substance lowers the binding of a labelled ligand.

Assay [4] addresses Muscarinic acetylcholine receptor. The assay is described as follows: Displacement of [3H]quinuclidinyl benzilate(QNB) from Muscarinic acetylcholine receptor in rat brain. Format: tissue-based. A digest of the protocol:
as §1

For assay [5], the target named is T2, Adrenergic receptor alpha-1 (Rattus norvegicus, UniProt P15823+P23944+P43140).
T2 sequence (P15823 whole entry): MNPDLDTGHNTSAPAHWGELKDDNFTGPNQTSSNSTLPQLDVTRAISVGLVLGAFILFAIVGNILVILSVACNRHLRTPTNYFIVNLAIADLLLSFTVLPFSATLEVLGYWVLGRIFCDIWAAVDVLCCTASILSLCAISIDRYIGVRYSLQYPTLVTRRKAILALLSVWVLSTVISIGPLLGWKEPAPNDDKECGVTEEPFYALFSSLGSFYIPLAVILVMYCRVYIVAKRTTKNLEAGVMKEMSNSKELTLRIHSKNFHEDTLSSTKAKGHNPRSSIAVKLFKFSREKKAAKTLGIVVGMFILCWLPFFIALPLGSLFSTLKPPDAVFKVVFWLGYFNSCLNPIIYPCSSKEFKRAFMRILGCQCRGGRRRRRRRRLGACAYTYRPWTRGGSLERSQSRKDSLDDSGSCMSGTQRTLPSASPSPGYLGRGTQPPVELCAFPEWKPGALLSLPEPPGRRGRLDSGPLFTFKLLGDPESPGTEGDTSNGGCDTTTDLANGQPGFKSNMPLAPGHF
T2 sequence (P23944 whole entry): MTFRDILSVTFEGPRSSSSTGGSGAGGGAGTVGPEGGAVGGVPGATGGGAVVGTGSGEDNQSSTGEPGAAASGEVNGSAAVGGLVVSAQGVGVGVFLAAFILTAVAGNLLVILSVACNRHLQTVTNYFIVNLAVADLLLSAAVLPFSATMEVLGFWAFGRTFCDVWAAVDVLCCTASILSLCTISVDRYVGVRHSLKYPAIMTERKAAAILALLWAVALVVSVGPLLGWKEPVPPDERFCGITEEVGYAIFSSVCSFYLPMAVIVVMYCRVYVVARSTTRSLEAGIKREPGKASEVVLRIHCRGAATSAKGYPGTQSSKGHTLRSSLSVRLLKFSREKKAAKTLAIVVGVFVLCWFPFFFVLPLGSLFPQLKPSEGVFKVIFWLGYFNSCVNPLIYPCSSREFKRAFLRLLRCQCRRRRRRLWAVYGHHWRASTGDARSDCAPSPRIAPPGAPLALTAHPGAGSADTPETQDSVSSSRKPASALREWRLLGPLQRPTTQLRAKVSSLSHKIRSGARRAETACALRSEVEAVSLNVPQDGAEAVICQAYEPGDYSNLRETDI
T2 sequence (P43140 whole entry): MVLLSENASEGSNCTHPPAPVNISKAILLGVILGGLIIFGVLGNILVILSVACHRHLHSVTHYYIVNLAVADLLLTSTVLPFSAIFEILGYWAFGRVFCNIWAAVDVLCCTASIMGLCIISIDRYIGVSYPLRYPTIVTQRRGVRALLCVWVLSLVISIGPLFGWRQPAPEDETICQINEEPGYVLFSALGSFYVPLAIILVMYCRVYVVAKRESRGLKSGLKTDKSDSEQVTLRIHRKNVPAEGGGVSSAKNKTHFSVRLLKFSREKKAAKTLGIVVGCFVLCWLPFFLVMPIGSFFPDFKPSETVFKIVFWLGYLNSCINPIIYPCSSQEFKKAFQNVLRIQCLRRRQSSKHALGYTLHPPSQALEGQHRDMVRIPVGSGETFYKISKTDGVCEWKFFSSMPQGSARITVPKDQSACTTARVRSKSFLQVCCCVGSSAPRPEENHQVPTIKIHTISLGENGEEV
The assay is described as follows: Displacement of [3H]WB-4101 from alpha-1 adrenergic receptor in rat brain. In kind it is tissue-based. A digest of the protocol: as §1

In assay [6] the test system is Mus musculus. Put plainly: Inhibition of induction of ataxia in mouse after intraperitoneal administration. Format: functional. The note with it: ip.
Assay [7] deals with Voltage-gated L-type calcium channel (Rattus norvegicus, UniProt P22002+Q02485+P27732). Put plainly: Displacement of [3H]nitrendipine from L-type [Ca2+] channel of rat brain. Format: tissue-based.
Assay [8] relates to Rattus norvegicus. The assay is described as follows: Inhibition of self-stimulation in rats after the compound administered through perorally. In kind it is functional. The note with it: po. In outline:
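Suppression of high base line self-stimulation in rats after oral dosing. Read-out is ED50 in mg/kg.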

The test system of assay [9] is Rattus norvegicus. The assay is described as follows: Inhibition of locomotion in rats after the compound administered through perorally. Format: functional. As to conditions: po. A digest of the protocol: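 Oral dosing in rats, with spontaneous locomotor activity scored alongside ataxia. ED50 reported ± SEM.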
Assay [10] addresses Serotonin 2 (5-HT2) receptor (Rattus norvegicus, UniProt P30994+P08909+P14842). Put plainly: Displacement of [3H]spiroperidol from 5-hydroxytryptamine 2 receptor in rat brain. In kind it is tissue-based. A digest of the protocol:
as §1

Take `CCC1CN2C(C)=Nc3c(C)nn(C)c3C2=N1` (stereo not given): the ED50 in assay [1] was 7.25 mg/kg; in assay [2], 23.7 mg/kg; in assay [6] it was more than 100 mg/kg; in [8], 10.8 mg/kg; in [9], 15.5 mg/kg. Besides, the IC50 in [3], in [4], in assay [5], in assay [7] and in assay [10] was more than 10 µM each time.
